# Calls of active or inactive are those of the source. No cut-off for these calls is given here.
# Key:
# Rattus norvegicus [1] = species on record: Rattus norvegicus; assay: Displacement of [3H]-BTX-B from neuronal voltage-gated sodium channel binding site 2 in rat hippocampal neurons at 40 uM; assay type: tissue-based; details: Hippocampus
# Procedure, shortened: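 Inhibition of specifically bound [3H]-BTX-B measured at a single concentration of 40 μM, run in duplicate, and expressed as percent inhibition.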
# [2] = Displacement of [3H]-BTX-B from neuronal voltage-gated sodium channel binding site 2 in rat hippocampal neurons; assay type: tissue-based, Hippocampus
# Rattus norvegicus [3] = species on record: Rattus norvegicus; assay: Inhibition of voltage-gated sodium channel in rat hippocampal neurons assessed as blocked of sodium current elicited at -10 mV for […] from holding potential -90 mV at 50 uM by patch clamp method; assay type: tissue-based; set-up: scale not given: the % may be the effect or the level left; details: Hippocampus
# Procedure, shortened: (§1)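 Hippocampi from E18 rat embryos were trypsin-dissociated and plated on poly-L-lysine coverslips, then kept over a glial monolayer in serum-free MEM with N2 for up to 4 weeks. Whole-cell patch clamp was used. Bath (mM): NaCl 30, choline Cl 110, TEA-Cl 30, CdCl2 0.1, pH 7.3. Cells were held at −90 mV for 5 min first. Tonic current block was measured at 50 μM (n=5–7), followed by washout.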
# Rattus norvegicus [4] = species on record: Rattus norvegicus; assay: Inhibition of voltage-gated sodium channel in rat hippocampal neurons assessed as blocked of sodium current elicited at -10 mV for […] from holding potential -90 mV at 50 uM measured after washout by patch clamp method; assay type: tissue-based; details: Hippocampus; procedure, shortened: as §1
Compound,Activity (Rattus norvegicus [1]),IC50 [2],Activity (Rattus norvegicus [3]),Activity (Rattus norvegicus [4])
CC(C)c1cc(C(O)(C(N)=O)C(F)(F)F)cc(C(C)C)c1O (stereo unspecified),24.5%,–,–,–
CC(C)c1cc(C2(C(F)(F)F)NC(=O)NC2=O)cc(C(C)C)c1O (stereo unspecified),55.1%,–,–,–
CC(C)c1cc(CCCCC(O)(C(N)=O)C(F)(F)F)cc(C(C)C)c1O (stereo unspecified),67.1%,22 µM,59%,inactive
CC(C)c1cc(CCCCCCC(O)(C(N)=O)C(F)(F)F)cc(C(C)C)c1O (stereo unspecified),71.4%,5.7 µM,–,inactive
NC(=O)C(O)(c1ccccc1)C(F)(F)F (stereo unspecified),6.8%,–,–,–
CC(C)c1cccc(C(C)C)c1O,16.6%,–,–,–

# From ChEMBL document CHEMBL1152603, “Comparative molecular field analysis and synthetic validation of a hydroxyamide-propofol binding and functional block of neuronal voltage-dependent sodium channels” (Bioorg Med Chem, 2009)
